How the values were obtained:
[1] = system: Staphylococcus epidermidis; assay: Antibacterial activity against methicillin-resistant coagulase-negative Staphylococcus epidermidis 197 after 50 passages by agar dilution method; assay type: functional
In short: (§1)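 Daily serial passage for up to 50 days at 35°C for 24 h in 1 ml MHB. Each transfer used 10 µl from the tube nearest the MIC (1–2 dilutions below) with the same turbidity as the drug-free control. MICs were measured by agar dilution, with changes given as log2 steps.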

[2] = system: Staphylococcus aureus; assay: Antibacterial activity against methicillin-resistant Staphylococcus aureus 507 by broth macrodilution method; assay type: functional
[3] = system: Staphylococcus aureus; assay: Antibacterial activity against methicillin-resistant Staphylococcus aureus 145 by broth macrodilution method; assay type: functional
[4] = system: Staphylococcus epidermidis; assay: Antibacterial activity against methicillin-resistant coagulase-negative Staphylococcus epidermidis 345 by broth macrodilution method; assay type: functional
[5] = system: Staphylococcus aureus; assay: Antibacterial activity against methicillin-susceptible Staphylococcus aureus by agar dilution method; assay type: functional
In short: (§2)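 Agar dilution on Mueller-Hinton agar per CLSI guidelines. S. aureus ATCC 29213 and E. faecalis ATCC 29212 were run with each set, and test MICs were accepted only when the control strains fell within acceptable ranges.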

[6] = system: coagulase-negative staphylococci; assay: Antibacterial activity against methicillin-resistant coagulase-negative staphylococci by agar dilution method
[7] = system: coagulase-negative staphylococci; assay: Antibacterial activity against Tmp-resistant coagulase-negative staphylococci by agar dilution method
[8] = system: Staphylococcus aureus; assay: Antibacterial activity against methicillin-susceptible Staphylococcus aureus 505 by broth macrodilution method; assay type: functional
[9] = system: Staphylococcus epidermidis; assay: Antibacterial activity against methicillin-resistant coagulase-negative Staphylococcus epidermidis 197 by broth macrodilution method; assay type: functional
[10] = system: Staphylococcus epidermidis; assay: Antibacterial activity against methicillin-resistant, vancomycin-intermediate coagulase-negative Staphylococcus epidermidis 225 by agar dilution method; assay type: functional; in short: as §2
[11] = system: coagulase-negative staphylococci; assay: Antibacterial activity against Tmp-susceptible coagulase-negative staphylococci by agar dilution method
[12] = system: Staphylococcus aureus; assay: Antibacterial activity against methicillin-susceptible Staphylococcus aureus ATCC 29213 after 50 passages by agar dilution method; assay type: functional; settings: ATCC29213
In short: (§3)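 Daily serial passage for up to 50 days at 35°C for 24 h in 1 ml MHB. […] Each transfer used 10 µl from the tube nearest the MIC (1–2 dilutions below) with the same turbidity as the drug-free control. […] MICs were measured by agar dilution, with changes given as log2 steps.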

[13] = system: Staphylococcus aureus; assay: microbe, parasite or virus in culture; settings: 505
[14] = system: Staphylococcus epidermidis; assay: Antibacterial activity against methicillin-resistant, Linezolid non-susceptible coagulase-negative Staphylococcus epidermidis 345 by agar dilution method; assay type: functional
[15] = system: coagulase-negative staphylococci; assay: Antibacterial activity against methicillin-susceptible coagulase-negative staphylococci by agar dilution method
[16] = system: Staphylococcus epidermidis; assay: Antibacterial activity against methicillin-resistant, Linezolid non-susceptible coagulase-negative Staphylococcus epidermidis 345 after 50 passages by agar dilution method; assay type: functional; in short: as §1
[17] = system: Staphylococcus epidermidis; assay: Antibacterial activity against methicillin-susceptible coagulase-negative Staphylococcus epidermidis 057 by broth macrodilution method; assay type: functional
[18] = system: Staphylococcus aureus; assay: Antibacterial activity against Tmp-susceptible coagulase-negative Staphylococcus aureus by agar dilution method; assay type: functional
In short: (§4)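 MICs by agar dilution on Mueller-Hinton agar following CLSI guidelines. S. aureus ATCC 29213 and E. faecalis ATCC 29212 were run as quality controls with each set, and test-strain MICs were kept only if control MICs fell within acceptable ranges.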

[19] = system: Staphylococcus aureus; assay: Antibacterial activity against methicillin-susceptible Staphylococcus aureus ATCC 29213 by broth macrodilution method; assay type: functional; settings: ATCC29213
[20] = system: Staphylococcus aureus; assay: Antibacterial activity against vancomycin-resistant Staphylococcus aureus VRS1 by broth macrodilution method; assay type: functional
In short: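 Michigan VRSA strain, one of 12 staphylococci later used in time-kill studies. MIC was determined by broth macrodilution and reported in μg/ml.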

[21] = system: Staphylococcus epidermidis; assay: Antibacterial activity against methicillin-susceptible coagulase-negative Staphylococcus epidermidis 057 after 10 passages by agar dilution method; assay type: functional; in short: as §3
[22] = system: Staphylococcus aureus; assay: Antibacterial activity against Tmp-susceptible Staphylococcus aureus by agar dilution method; assay type: functional; in short: as §4
[23] = system: Staphylococcus epidermidis; assay: Antibacterial activity against methicillin-resistant coagulase-negative Staphylococcus epidermidis 225 by broth macrodilution method; assay type: functional
[24] = system: Staphylococcus aureus; assay: Antibacterial activity against methicillin-resistant Staphylococcus aureus ATCC 43300 by broth macrodilution method; assay type: functional; settings: ATCC43300
[25] = system: Staphylococcus epidermidis; assay: Antibacterial activity against methicillin-resistant coagulase-negative Staphylococcus epidermidis 074 by broth macrodilution method; assay type: functional
[26] = system: Staphylococcus epidermidis; assay: Antibacterial activity against methicillin-susceptible coagulase-negative Staphylococcus epidermidis 051 after 50 passages by agar dilution method; assay type: functional; in short: as §1
[27] = system: Staphylococcus epidermidis; assay: Antibacterial activity against methicillin-susceptible coagulase-negative Staphylococcus epidermidis 051 by broth macrodilution method; assay type: functional
[28] = system: Staphylococcus aureus; assay: Antibacterial activity against methicillin-resistant and vancomycin-resistant Staphylococcus aureus VRS1 by agar dilution method; assay type: functional; in short: as §2
[29] = system: Staphylococcus aureus; assay: Antibacterial activity against methicillin-susceptible, vancomycin-intermediate Staphylococcus aureus 505 by broth macrodilution method; assay type: functional
[30] = system: Staphylococcus aureus; assay: Antibacterial activity against methicillin-resistant and vancomycin-resistant Staphylococcus aureus VRS1 after 50 passages by agar dilution method; assay type: functional; in short: as §3
[31] = system: Staphylococcus epidermidis; assay: Antibacterial activity against methicillin-susceptible coagulase-negative Staphylococcus epidermidis 057 after 50 passages by agar dilution method; assay type: functional; in short: as §1
[32] = system: Staphylococcus epidermidis; assay: Antibacterial activity against methicillin-resistant, vancomycin-intermediate coagulase-negative Staphylococcus epidermidis 225 after 50 passages by agar dilution method; assay type: functional; in short: as §3
[33] = system: Staphylococcus aureus; assay: Antibacterial activity against methicillin-susceptible, vancomycin-intermediate Staphylococcus aureus 505 after 50 passages by agar dilution method; assay type: functional; in short: as §3
[34] = system: Staphylococcus aureus; assay: Antibacterial activity against methicillin-resistant Staphylococcus aureus by agar dilution method; assay type: functional; in short: as §2
[35] = system: Staphylococcus aureus; assay: Antibacterial activity against methicillin-resistant Staphylococcus aureus ATCC 43300 after 50 passages by agar dilution method; assay type: functional; settings: ATCC43300
In short: (§5)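 Serial passage under drug. Inoculum was ~1 × 10^6 CFU/ml from overnight MHA growth, in 1 ml MHB at 35°C for 24 h. Drug ranged from 4 log2 steps above to 3 log2 steps below the MIC. […] MIC change is given as log2 steps.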

[36] = system: Staphylococcus aureus; assay: Antibacterial activity against methicillin-resistant Staphylococcus aureus 145 after 50 passages by agar dilution method; assay type: functional; in short: as §5
[37] = system: Staphylococcus aureus; assay: Antibacterial activity against Tmp-resistant Staphylococcus aureus by agar dilution method; assay type: functional; in short: as §4

CCC[C@@H]1C[C@@H](C(=O)N[C@@H]([C@H]2O[C@H](SC)[C@H](O)[C@@H](O)[C@H]2O)[C@H](C)Cl)N(C)C1 [CLINDAMYCIN]
> 32 µg/mL: MIC [3] | MIC90 [5] | MIC [10] | MIC90 [11] | MIC50 [22] | MIC90 [22] | MIC [24] | MIC [28]
≤ 0.06 µg/mL: MIC [18]
4 µg/mL: MIC [16] | MIC [26]
2 µg/mL: MIC [1] | MIC50 [7] | MIC [14]
32 µg/mL: MIC [12]
0.125 µg/mL: MIC50 [5] | MIC [8] | MIC [9] | MIC50 [11] | MIC [15] | MIC90 [15] | MIC [17] | MIC [19] | MIC [27] | MIC [29]
1 µg/mL: MIC [4]
512 µg/mL: MIC [2]
0.25 µg/mL: MIC50 [6] | MIC [25]
> 128 µg/mL: MIC [13] | MIC [21] | MIC [23]
> 512 µg/mL: MIC [20]

CC(=O)NC[C@H]1CN(c2ccc(N3CCOCC3)c(F)c2)C(=O)O1 [LINEZOLID]
1 µg/mL: MIC50 [6] | MIC50 [7] | MIC50 [11] | MIC [15] | MIC [18] | MIC [25] | MIC [37] | MIC50 [37]
2 µg/mL: MIC50 [5] | MIC90 [5] | MIC90 [6] | MIC90 [7] | MIC [9] | MIC [10] | MIC90 [11] | MIC90 [15] | MIC [17] | MIC50 [34] | MIC90 [34] | MIC50 [22] | MIC90 [22] | MIC [23] | MIC90 [37] | MIC [27]
64 µg/mL: MIC [31] | MIC [4] | MIC [35]
128 µg/mL: MIC [16] | MIC [26]
16 µg/mL: MIC [32] | MIC [12] | MIC [33] | MIC [36]
32 µg/mL: MIC [1] | MIC [30] | MIC [14]

CN(C)c1ccc(O)c2c1C[C@H]1C[C@H]3[C@H](N(C)C)C(O)=C(C(N)=O)C(=O)[C@@]3(O)C(O)=C1C2=O [MINOCYCLINE]
2 µg/mL: MIC [1] | MIC [2] | MIC [30] | MIC [31] | MIC [12] | MIC90 [34]
4 µg/mL: MIC [3] | MIC [26]
0.06 µg/mL: MIC [18]
0.125 µg/mL: MIC50 [5] | MIC [8] | MIC [9] | MIC [10] | MIC50 [11] | MIC [15] | MIC50 [34] | MIC [19] | MIC50 [22] | MIC [23] | MIC [24] | MIC [27] | MIC [29]
0.5 µg/mL: MIC50 [7] | MIC90 [7] | MIC [14] | MIC90 [15] | MIC [17] | MIC [28]
1 µg/mL: MIC [32] | MIC90 [6] | MIC90 [11] | MIC [16] | MIC [33] | MIC [20] | MIC [35]
8 µg/mL: MIC [36] | MIC90 [37]
0.25 µg/mL: MIC [4] | MIC90 [5] | MIC50 [6] | MIC90 [22] | MIC [25] | MIC50 [37]

CN[C@H](CC(C)C)C(=O)N[C@H]1C(=O)N[C@@H](CC(N)=O)C(=O)N[C@H]2C(=O)N[C@H]3C(=O)N[C@H](C(=O)N[C@H](C(=O)O)c4cc(O)cc(O)c4-c4cc3ccc4O)[C@H](O)c3ccc(c(Cl)c3)Oc3cc2cc(c3O[C@@H]2O[C@H](CO)[C@@H](O)[C@H](O)[C@H]2O[C@H]2C[C@](C)(N)[C@H](O)[C@H](C)O2)Oc2ccc(cc2Cl)[C@H]1O [VANCOMYCIN]
4 µg/mL: MIC90 [37]
2 µg/mL: MIC90 [5] | MIC50 [6] | MIC90 [6] | MIC50 [7] | MIC90 [7] | MIC90 [11] | MIC90 [15] | MIC90 [34] | MIC90 [22]
1 µg/mL: MIC50 [5] | MIC50 [11] | MIC50 [34] | MIC50 [22] | MIC50 [37]
8 µg/mL: MIC [10] | MIC [33] | MIC [23]
16 µg/mL: MIC [32]
> 32 µg/mL: MIC [28]
> 256 µg/mL: MIC [20]
